Source: publication PMC10795791 (Journal of Enzyme Inhibition and Medicinal Chemistry, 2024)

How the values were obtained:
[1] = test system: liver cancer cell line (HepG-2); experiment: MTT anticancer activity, HepG-2; assay type: cell-based; conditions: Homo sapiens, HepG2, 72 h, read-out: HepG-2 IC50
Summary of the method: (§1)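 ATCC-sourced cancer cell lines were used: HepG-2 liver, NFS-60 myeloid leukaemia and PC-3 prostate. Cells were incubated with test compound for 72 h, viability was measured by MTT, and IC50 was derived. Doxorubicin served as reference drug. Results are mean ± SEM; significance was by Tukey post hoc ANOVA.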

[2] = MTT anticancer activity, Caco-2; assay type: cell-based, human; conditions: human, Caco-2, Caco-2 SI (selectivity index), Wi-38 EC50 divided by Caco-2 IC50
Summary of the method: (§2)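 ATCC-sourced Caco-2 colon cancer cells were exposed to test compound for 72 h. Viability was read by microculture MTT, with doxorubicin as reference, and IC50 was derived. Normal human lung fibroblasts (Wi-38) were run in the same 72 h MTT format to obtain IC50 and EC100 for selectivity. Results are mean ± SEM.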

[3] = target: T1, PIM-1 kinase (Homo sapiens, UniProt P11309); experiment: In vitro PIM-1 kinase inhibition; assay type: biochemical; conditions: from pIC50 and molecular size
[4] = target: T1, PIM-1 kinase; assay type: biochemical; conditions: Lineweaver-Burk double-reciprocal plot; for mode of PIM-1 kinase inhibition: in the presence of ATP; for Km change / Vmax change: versus control
[5] = test system: colon cancer cells (Caco-2); experiment: MTT anticancer activity, Caco-2; assay type: cell-based, human; conditions: Homo sapiens, Caco-2, 72 h, read-out: Caco-2 IC50
Summary of the method: as §2

[6] = test system: prostate cancer cell line (PC-3); experiment: MTT anticancer activity, PC-3; assay type: cell-based; conditions: Homo sapiens, 72 h, read-out: PC-3 IC50
Summary of the method: as §1

[7] = test system: myeloid leukaemia cell line (NFS-60); experiment: MTT anticancer activity, NFS-60; assay type: cell-based; conditions: NFS-60, 72 h, read-out: NFS-60 IC50
Summary of the method: as §1

T1 sequence (P11309 whole entry): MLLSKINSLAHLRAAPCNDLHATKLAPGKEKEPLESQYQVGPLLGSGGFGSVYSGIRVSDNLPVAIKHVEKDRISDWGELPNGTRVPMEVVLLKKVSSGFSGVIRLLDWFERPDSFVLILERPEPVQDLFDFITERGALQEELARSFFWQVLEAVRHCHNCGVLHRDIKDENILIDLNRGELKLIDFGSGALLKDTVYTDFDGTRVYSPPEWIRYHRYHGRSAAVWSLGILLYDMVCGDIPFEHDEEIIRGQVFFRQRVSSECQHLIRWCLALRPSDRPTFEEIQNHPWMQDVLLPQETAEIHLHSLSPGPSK

Row | Compound | IC50 [1] | selectivity ratio at 72 h [2] | LE (ligand efficiency), PIM-1 kinase [3] | mode of PIM-1 kinase inhibition [4] | Km change [4] | Vmax change [4] | IC50 [5] | IC50 [6] | IC50 [7]
1 | CCOc1nc(-c2cccc(O)c2)cc(-c2cc3cc(Cl)ccc3nc2N2CCOCC2)c1C#N [Compound 4b, 4-(6-Chloro-2-morpholin-4-yl-quinolin-3-yl)-2-ethoxy-6-(3-hydroxyphenyl)pyridine-3-carbonitrile] | 59 nM |  |  |  |  |  |  |  | 
2 | CCCOc1nc(-c2cccc(O)c2)cc(-c2cc3cc(OC)ccc3nc2N2CCOCC2)c1C#N [Compound 4f, 6-(3-Hydroxyphenyl)-4-(6-methoxy-2-morpholin-4-yl-quinolin-3-yl)-2-propoxypyridine-3-carbonitrile] | 16.4 nM | ≥ 1.6 | ~0.3 | both ATP competitive and non-competitive inhibitors | increase | reduced |  |  | 
3 | CCOc1nc(-c2cccc(O)c2)cc(-c2cc3cc(OC)ccc3nc2N2CCOCC2)c1C#N [Compound 4c, 2-Ethoxy-6-(3-hydroxyphenyl)-4-(6-methoxy-2-morpholin-4-yl-quinolin-3-yl)pyridine-3-carbonitrile] | 13.2 nM |  | ~0.3 | both ATP competitive and non-competitive inhibitors | increase | reduced | 7 nM | 5 nM | 6 nM
4 | Nc1n[nH]c2nc(-c3cccc(O)c3)cc(-c3cc4ccccc4nc3N3CCOCC3)c12 [Compound 6a, 3-(3-Amino-4-(2-morpholin-4-yl-quinolin-3-yl)-1H-pyrazolo[3,4-b]pyridin-6-yl)phenol] | 66.7 nM |  |  |  |  |  |  |  | 
